Like-named read-outs stand apart in the source and are kept apart here.
What was measured:
[1] = tested on: BGC-823 gastric cancer xenografts; assay: Tumor growth assay, BGC-823 xenograft; type: in vivo, BALB/c nude mice; details: dosing from day 7, sacrificed day 28, n = 6
Method in brief: (§1)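 Female BALB/c nude mice, 4–5 weeks old and housed SPF, were implanted s.c. in the right flank with BGC-823 or HT-29 cells. At 100 mm3 tumours, mice were randomised into 7 groups. Arms were PBS, reference agents (80 mg/kg/7d; 5 mg/kg/7d) and test peptides at 5 mg/kg daily or every 4 days. Body weight and tumour volume were tracked; tumours were weighed at sacrifice; n = 6, mean ± SD.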

[2] = tested on: HT-29 colon cancer xenografts; assay: Tumor growth assay, HT-29 xenograft; type: in vivo, BALB/c nude mice; details: dosing from day 7, sacrificed day 28, n = 6
Method in brief: as §1

[3] = in rabbits, estimated; cited from earlier work
[4] = in humans; cited from earlier work
[5] = in mice; cited from earlier work
[6] = in rats; cited from earlier work
[7] = tested on: zebrafish embryo subintestinal vessels (SIVs); assay: Zebrafish angiogenesis model; type: in vivo; details: yolk sac microinjection at 2 dpf, read at 3 dpf, 10 zebrafish per group analysed
Method in brief: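 Transgenic zebrafish received test peptide by yolk-sac microinjection at 2 dpf, 30 embryos per group, with a positive control included. After a further 24 h, 10 embryos per group were randomly chosen. Fluorescent subintestinal vessels were imaged and SIV area was quantified by image analysis (mean ± SD, three to four independent experiments).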

O=P1(N(CCCl)CCCl)NCCCO1 (stereo not drawn) [CTX, Cyclophosphamide]
inhibition rate on BGC-823 xenografts ([1]; 80 mg/kg/7d, positive group): 65.9%
inhibition rate on HT-29 xenograft ([2]; 80 mg/kg/7d, positive group): 78.02%

Albumin
half-life [3]: 133 h
half-life [4]: 456 h
half-life [5]: 24 h
half-life [6]: 45.6 h

Avastin: recombinant humanized monoclonal IgG1 antibody against VEGF-A
angiogenesis of SIV plexus in zebrafish embryos (SIV area) [7]: inhibited the angiogenesis of SIV plexus
inhibition rate on BGC-823 xenografts ([1]; 5 mg/kg/7d): 79.54%
inhibition rate on HT-29 xenograft ([2]; 5 mg/kg/7d): 77.91%

Source: paper PMC5928873 (Theranostics, 2018)
